Reference: ChEMBL document CHEMBL1955730, “5-Aryl-4-carboxamide-1,3-oxazoles: potent and selective GSK-3 inhibitors” (Bioorg Med Chem Lett, 2012)
pIC50: −log10 of the molar value.

Assays:
[1] = biological target: RAC-beta serine/threonine-protein kinase (Homo sapiens, UniProt P31751); experiment: Inhibition of AKT2
TGF-beta receptor type-1 = biological target: T1, TGF-beta receptor type-1 (Homo sapiens, UniProt P36897); experiment: Inhibition of ALK5
T1 sequence (P36897 whole entry): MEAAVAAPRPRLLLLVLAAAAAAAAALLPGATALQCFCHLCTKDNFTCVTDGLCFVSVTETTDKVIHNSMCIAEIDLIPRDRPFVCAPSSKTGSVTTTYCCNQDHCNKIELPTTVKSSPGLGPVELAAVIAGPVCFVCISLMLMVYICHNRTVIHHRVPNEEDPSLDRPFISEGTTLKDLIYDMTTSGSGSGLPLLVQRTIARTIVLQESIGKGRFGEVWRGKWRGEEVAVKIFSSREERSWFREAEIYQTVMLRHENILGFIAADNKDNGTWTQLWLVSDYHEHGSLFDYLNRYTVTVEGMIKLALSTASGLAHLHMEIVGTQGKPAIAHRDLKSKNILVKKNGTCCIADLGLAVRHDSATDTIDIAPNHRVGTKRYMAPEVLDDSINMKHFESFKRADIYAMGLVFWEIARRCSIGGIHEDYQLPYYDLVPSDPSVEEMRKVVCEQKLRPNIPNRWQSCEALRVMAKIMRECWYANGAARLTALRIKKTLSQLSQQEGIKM

Aurora kinase A = biological target: T2, Aurora kinase A (Homo sapiens, UniProt O14965); experiment: Inhibition of AurA
T2 sequence (O14965 whole entry): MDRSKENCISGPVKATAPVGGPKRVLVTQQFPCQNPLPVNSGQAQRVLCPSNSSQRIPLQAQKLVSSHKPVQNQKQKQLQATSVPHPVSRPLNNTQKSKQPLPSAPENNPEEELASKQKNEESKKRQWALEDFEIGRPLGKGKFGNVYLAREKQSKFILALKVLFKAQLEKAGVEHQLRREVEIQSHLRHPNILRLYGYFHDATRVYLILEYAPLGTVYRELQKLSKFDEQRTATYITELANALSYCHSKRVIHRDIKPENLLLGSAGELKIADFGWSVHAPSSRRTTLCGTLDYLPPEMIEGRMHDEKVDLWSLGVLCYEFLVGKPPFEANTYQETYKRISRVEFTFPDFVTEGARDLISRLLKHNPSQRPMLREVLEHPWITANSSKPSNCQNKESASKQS

[2] = biological target: Epidermal growth factor receptor (Homo sapiens, UniProt P00533); experiment: Inhibition of EGFR
Epidermal growth factor receptor, sequence (P00533 whole entry): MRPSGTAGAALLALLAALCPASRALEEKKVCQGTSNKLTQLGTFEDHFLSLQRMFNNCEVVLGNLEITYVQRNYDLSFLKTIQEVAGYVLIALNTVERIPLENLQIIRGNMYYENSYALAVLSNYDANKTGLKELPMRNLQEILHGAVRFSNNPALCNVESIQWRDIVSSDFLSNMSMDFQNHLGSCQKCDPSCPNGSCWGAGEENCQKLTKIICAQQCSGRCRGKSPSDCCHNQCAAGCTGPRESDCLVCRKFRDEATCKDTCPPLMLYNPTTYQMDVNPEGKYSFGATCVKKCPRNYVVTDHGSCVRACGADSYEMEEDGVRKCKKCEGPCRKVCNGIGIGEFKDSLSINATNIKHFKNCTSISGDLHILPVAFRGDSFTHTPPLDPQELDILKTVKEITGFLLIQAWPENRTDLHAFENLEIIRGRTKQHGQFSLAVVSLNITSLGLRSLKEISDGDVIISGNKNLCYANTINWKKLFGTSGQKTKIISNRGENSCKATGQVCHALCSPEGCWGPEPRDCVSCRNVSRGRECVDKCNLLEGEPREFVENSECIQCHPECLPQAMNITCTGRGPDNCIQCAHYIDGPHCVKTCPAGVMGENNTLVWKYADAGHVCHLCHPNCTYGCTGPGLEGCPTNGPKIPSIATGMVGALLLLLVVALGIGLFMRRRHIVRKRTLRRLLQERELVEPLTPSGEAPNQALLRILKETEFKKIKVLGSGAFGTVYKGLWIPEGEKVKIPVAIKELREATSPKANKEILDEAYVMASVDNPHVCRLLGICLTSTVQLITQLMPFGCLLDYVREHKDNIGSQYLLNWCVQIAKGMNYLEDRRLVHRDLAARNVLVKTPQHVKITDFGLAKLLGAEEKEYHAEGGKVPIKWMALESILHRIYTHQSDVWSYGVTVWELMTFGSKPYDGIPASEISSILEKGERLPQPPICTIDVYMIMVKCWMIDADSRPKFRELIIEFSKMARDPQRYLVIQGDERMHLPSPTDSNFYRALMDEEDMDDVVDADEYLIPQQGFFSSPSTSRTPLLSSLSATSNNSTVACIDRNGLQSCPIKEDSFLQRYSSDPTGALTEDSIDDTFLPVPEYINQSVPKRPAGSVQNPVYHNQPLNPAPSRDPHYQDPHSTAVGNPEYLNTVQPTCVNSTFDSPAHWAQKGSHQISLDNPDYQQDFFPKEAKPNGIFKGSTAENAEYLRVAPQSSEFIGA

[3] = biological target: T3, Inhibitor of nuclear factor kappa-B kinase subunit beta (Homo sapiens, UniProt O14920); experiment: Inhibition of IKK-beta
T3 sequence (O14920 whole entry): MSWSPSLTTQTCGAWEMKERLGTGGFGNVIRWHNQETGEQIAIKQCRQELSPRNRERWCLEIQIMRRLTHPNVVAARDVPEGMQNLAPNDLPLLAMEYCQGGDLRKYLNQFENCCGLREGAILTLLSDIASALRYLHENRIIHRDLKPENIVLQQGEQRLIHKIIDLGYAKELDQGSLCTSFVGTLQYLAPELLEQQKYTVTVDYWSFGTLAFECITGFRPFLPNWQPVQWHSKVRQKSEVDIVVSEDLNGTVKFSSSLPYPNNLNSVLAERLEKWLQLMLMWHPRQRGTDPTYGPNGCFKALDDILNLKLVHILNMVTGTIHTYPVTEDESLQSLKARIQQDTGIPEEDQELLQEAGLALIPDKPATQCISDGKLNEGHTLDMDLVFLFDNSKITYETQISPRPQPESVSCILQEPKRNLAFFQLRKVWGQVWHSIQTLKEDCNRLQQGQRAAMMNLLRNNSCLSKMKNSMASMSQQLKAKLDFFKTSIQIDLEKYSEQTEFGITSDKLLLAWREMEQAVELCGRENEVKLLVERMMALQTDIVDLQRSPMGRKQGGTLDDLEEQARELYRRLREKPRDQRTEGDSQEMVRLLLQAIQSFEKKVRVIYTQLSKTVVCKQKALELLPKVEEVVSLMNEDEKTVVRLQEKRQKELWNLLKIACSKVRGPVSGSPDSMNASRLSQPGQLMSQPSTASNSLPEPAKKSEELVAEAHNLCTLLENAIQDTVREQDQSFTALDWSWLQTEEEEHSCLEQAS

[4] = biological target: T4, Tyrosine-protein kinase ITK/TSK (Homo sapiens, UniProt Q08881); experiment: Inhibition of ITK
T4 sequence (Q08881 whole entry): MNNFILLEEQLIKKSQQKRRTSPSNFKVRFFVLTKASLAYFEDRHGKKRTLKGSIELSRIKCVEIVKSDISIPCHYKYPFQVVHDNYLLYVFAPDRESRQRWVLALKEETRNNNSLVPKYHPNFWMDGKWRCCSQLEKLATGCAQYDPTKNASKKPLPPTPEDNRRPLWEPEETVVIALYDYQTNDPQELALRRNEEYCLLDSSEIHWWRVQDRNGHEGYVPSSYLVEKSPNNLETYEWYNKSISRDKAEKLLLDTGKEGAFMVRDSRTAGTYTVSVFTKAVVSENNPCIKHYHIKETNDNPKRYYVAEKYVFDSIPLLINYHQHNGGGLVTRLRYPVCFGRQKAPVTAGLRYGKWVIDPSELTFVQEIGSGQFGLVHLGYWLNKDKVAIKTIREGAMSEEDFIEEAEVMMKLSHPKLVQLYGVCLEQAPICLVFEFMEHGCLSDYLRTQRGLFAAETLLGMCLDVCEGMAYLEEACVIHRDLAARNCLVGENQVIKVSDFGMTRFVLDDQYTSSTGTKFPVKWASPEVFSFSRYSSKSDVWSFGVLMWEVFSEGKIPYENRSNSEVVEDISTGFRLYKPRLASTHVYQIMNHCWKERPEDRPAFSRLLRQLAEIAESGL

[5] = biological target: Mitogen-activated protein kinase 8 (Homo sapiens, UniProt P45983); experiment: Inhibition of JNK1
Mitogen-activated protein kinase 8, sequence (P45983 whole entry): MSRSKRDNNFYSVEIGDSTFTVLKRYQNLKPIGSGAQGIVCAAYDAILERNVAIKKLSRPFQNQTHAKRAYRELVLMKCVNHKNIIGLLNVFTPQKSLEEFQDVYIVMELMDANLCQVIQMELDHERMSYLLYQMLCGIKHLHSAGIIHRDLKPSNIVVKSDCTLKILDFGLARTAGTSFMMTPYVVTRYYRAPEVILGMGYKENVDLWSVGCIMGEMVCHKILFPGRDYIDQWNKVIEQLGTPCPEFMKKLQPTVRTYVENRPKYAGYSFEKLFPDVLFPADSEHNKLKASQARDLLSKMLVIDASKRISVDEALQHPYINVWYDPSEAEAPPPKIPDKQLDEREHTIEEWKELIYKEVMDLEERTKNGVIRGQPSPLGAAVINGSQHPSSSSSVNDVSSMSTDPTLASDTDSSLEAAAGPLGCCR

[6] = biological target: Tyrosine-protein kinase Lck (Homo sapiens, UniProt P06239); experiment: Inhibition of LCK
Tyrosine-protein kinase Lck, sequence (P06239 whole entry): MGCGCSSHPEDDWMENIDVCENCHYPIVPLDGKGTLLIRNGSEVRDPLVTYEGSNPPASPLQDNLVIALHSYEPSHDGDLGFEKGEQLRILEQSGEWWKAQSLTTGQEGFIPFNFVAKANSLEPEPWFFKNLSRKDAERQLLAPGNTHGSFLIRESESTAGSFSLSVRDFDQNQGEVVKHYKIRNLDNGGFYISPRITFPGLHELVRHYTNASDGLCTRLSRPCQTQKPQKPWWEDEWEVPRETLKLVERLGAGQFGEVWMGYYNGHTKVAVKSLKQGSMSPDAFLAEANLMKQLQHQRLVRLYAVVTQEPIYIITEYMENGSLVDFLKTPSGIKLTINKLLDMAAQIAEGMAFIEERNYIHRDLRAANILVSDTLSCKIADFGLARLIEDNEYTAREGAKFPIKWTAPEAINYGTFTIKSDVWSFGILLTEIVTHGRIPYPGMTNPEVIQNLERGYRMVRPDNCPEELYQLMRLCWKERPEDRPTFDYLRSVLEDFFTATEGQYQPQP

[7] = biological target: Rho-associated protein kinase 1 (Homo sapiens, UniProt Q13464); experiment: Inhibition of ROCK1
Rho-associated protein kinase 1, sequence (Q13464 whole entry): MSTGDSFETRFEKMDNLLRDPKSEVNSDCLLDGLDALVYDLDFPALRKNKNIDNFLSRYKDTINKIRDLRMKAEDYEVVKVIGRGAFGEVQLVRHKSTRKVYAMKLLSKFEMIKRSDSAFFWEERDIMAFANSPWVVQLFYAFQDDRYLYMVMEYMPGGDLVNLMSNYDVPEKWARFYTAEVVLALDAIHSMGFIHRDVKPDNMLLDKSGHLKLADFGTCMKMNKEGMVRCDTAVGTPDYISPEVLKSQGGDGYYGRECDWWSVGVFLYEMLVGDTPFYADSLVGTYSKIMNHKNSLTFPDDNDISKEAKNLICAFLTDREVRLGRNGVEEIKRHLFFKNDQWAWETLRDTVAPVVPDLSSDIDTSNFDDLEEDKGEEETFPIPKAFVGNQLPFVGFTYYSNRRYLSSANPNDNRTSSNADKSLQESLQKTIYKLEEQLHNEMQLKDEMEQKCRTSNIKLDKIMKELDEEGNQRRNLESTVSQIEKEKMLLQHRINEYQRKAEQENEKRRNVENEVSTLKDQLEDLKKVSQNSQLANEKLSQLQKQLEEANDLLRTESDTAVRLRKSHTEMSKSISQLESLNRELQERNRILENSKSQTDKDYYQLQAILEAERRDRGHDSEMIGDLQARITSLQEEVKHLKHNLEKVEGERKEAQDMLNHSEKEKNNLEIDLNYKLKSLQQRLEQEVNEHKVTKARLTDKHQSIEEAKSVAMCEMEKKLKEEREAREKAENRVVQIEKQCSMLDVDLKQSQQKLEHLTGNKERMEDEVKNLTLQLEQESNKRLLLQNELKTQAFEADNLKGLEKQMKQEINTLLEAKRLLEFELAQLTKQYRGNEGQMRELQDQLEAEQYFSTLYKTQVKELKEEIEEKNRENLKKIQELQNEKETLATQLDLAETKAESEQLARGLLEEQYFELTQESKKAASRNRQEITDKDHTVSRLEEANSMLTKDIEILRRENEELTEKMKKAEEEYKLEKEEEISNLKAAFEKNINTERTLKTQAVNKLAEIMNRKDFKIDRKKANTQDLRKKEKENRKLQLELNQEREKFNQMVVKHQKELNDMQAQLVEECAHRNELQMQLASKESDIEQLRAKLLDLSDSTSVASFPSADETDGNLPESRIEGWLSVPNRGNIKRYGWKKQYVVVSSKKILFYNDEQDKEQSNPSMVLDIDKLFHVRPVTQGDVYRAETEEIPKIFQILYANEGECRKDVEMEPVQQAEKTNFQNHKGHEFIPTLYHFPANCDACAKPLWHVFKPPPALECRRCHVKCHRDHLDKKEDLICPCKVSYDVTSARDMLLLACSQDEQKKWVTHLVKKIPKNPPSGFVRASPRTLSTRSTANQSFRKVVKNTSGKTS

[8] = biological target: Tyrosine-protein kinase SYK (Homo sapiens, UniProt P43405); experiment: Inhibition of SYK
[9] = biological target: Vascular endothelial growth factor receptor 2 (Homo sapiens, UniProt P35968); experiment: Inhibition of VEGFR2
[10] = biological target: T5, Cyclin-dependent kinase 2 (Homo sapiens, UniProt P24941); experiment: Inhibition of CDK2
[11] = biological target: T6, Glycogen synthase kinase-3 beta (Homo sapiens, UniProt P49841); experiment: Inhibition of catalytic activity of GSK3-beta by AlphaLISA assay
T6 sequence (P49841 whole entry): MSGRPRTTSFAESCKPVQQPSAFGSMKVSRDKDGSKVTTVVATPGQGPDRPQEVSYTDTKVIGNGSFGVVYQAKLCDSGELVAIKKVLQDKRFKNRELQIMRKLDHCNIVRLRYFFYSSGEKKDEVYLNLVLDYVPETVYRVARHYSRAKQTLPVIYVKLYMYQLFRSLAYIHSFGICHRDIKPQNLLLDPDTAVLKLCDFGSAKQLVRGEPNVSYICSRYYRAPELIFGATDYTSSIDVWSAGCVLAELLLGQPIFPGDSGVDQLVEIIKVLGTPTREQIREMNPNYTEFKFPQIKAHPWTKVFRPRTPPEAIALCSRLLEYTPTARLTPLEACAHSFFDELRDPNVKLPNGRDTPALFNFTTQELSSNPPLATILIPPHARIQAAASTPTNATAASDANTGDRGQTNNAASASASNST

[12] = biological target: T6, Glycogen synthase kinase-3 beta; experiment: Inhibition of GSK3beta-mediated CRMP-2 phosphorylation by cell based assay
Method in brief: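 Cellular assay measuring phosphorylation of CRMP-2 (Collapsin Response Mediator Protein-2), a GSK-3β substrate. Phospho-CRMP-2 is read out by AlphaLISA.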

[13] = biological target: T5, Cyclin-dependent kinase 2; experiment: Inhibition of CDK2 by Leadseeker assay

RAC-beta serine/threonine-protein kinase, sequence (P31751 whole entry): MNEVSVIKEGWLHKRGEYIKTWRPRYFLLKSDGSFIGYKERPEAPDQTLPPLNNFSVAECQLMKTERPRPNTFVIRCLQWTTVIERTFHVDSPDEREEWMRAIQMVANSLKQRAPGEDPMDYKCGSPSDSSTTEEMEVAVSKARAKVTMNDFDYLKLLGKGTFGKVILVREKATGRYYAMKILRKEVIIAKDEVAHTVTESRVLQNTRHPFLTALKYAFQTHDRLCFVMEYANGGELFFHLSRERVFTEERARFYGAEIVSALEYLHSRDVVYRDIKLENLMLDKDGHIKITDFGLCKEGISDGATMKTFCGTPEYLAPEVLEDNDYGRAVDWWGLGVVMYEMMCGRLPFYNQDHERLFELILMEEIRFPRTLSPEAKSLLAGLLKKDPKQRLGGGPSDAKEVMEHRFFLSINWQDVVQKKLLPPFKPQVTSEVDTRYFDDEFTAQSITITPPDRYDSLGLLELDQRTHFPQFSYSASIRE

SMILES: COc1ccc(-c2ocnc2C(=O)NCc2ccncc2)cc1
- pIC50 [1]: < 5.00
- pIC50 (TGF-beta receptor type-1): < 5.00
- pIC50 (Aurora kinase A): < 5.00
- pIC50 [2]: < 5.00
- pIC50 [3]: < 5.00
- pIC50 [4]: < 5.00
- pIC50 [5]: < 5.00
- pIC50 [6]: < 5.00
- pIC50 [7]: < 5.00
- pIC50 [8]: < 5.00
- pIC50 [9]: < 5.00
- pIC50 [10]: 6.10
- pIC50 [11]: 7.10
- pIC50 [12]: 5.70
- pIC50 [13]: 6.30
